Experiment [1] deals with full-length human PARP2 (Homo sapiens, UniProt Q9UGN5). The experiment in a line: PARP2 auto-poly-ADP-ribosylation, immunoblot with anti-PAR antibody. Format: biochemical. The settings on record: compound 100 μM, 300 μM NAD+. An outline of the steps: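 Full-length human enzyme was recombinantly expressed in and purified from bacteria. Auto-PARylation was run in the absence and presence of test compound at 100 μM. Immunoblots were probed with anti-PAR antibody and band signal was quantified.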
Sequence of full-length human PARP2 (Q9UGN5 whole entry): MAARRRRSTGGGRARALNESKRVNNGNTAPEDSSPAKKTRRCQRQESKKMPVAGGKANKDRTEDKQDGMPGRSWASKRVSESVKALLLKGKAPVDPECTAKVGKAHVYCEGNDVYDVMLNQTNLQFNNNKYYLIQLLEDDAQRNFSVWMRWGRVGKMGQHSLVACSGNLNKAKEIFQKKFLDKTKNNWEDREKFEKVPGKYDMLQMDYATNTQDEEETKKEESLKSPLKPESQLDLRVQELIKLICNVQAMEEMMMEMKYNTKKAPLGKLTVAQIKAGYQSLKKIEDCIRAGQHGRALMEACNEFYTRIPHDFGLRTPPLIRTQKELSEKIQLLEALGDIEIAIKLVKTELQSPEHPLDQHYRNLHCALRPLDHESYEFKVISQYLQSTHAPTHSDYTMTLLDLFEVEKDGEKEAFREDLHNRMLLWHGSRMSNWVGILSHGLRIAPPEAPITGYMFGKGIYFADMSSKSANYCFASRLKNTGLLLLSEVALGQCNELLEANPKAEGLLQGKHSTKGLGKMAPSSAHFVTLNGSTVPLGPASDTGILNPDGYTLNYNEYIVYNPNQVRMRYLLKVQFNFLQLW

The target in experiment [2] is catalytic domain of human PARP5a (Homo sapiens, UniProt O95271). The experiment in a line: PARP5a auto-ADP-ribosylation, immunoblot with pan-ADPr binding reagent. Format: biochemical. The settings on record: compound 100 μM, 300 μM NAD+. In general terms: In western blotting, separated proteins are transferred to a membrane and probed.
Sequence of catalytic domain of human PARP5a (O95271 1112-1317): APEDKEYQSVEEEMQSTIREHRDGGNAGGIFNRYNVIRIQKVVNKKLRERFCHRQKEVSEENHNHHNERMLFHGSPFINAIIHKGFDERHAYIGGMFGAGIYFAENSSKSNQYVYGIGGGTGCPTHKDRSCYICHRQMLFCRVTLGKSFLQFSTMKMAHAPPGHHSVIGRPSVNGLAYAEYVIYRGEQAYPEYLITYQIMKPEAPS
In experiment [3] the target is T1, catalytic domain of human PARP10 (Homo sapiens, UniProt Q53GL7).
T1 sequence (Q53GL7 806-1025 limits assumed): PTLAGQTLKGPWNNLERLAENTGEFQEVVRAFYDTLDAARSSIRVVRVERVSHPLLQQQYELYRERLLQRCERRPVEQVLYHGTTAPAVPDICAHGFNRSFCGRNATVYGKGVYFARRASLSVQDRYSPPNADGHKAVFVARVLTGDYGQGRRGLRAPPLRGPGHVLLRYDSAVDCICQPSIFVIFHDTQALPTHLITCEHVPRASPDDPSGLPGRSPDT
The experiment in a line: PARP10 auto-ADP-ribosylation. Format: biochemical. To be noted: compound 100 μM; 300 μM NAD+; pan-ADPr binding reagent immunoblot.

Experiment [4] has as its system HAP1 wild-type cell lysates. Put plainly: Protein ADP-ribosylation in HAP1 wild-type cell lysates, immunoblot. Format: biochemical, human. To be noted: compound 100 μM; 600 μM NAD+; olaparib 100 μM as control.
Experiment [5] relates to HAP1/PARP1-knockout cell lysates. The experiment in a line: Protein ADP-ribosylation in HAP1/PARP1-KO cell lysates, immunoblot. To be noted: compound 100 μM; 600 μM NAD+; olaparib 100 μM as control. The class given is biochemical, human.
Experiment [6] concerns HeLa cells. The experiment in a line: Cellular ADP-ribosylation in H2O2-stimulated HeLa cells. Format: cell-based, human. The settings on record: H2O2 1 mM, inhibitor 100 μM, 20 minutes. An outline of the steps:
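HeLa cells were stimulated with H2O2 and treated without or with test compound at 100 μM. Cellular ADP-ribosylation was imaged by confocal microscopy using an AF1521 macrodomain-based pan-ADPr binding reagent. Lysates were immunoblotted with the same pan-ADPr reagent, with anti-GAPDH as loading control. Densitometry was normalized to loading controls, and significance was reported as p < 0.05 and p < 0.01.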

Entries after “also recorded” stand apart in the source; their conditions may differ.

`CC(=O)c1cccc(COc2ccccc2C(N)=O)c1` [compound 3]: the “inhibition of PARP2-catalyzed auto-modification (PARylation)” value (“inhibition … (PARylation)” below) in experiment [1] is “functions as an inhibitor for PARP2; also recorded: significantly inhibit”. Besides, in experiment [2], the “inhibition of PARP5a-catalyzed auto-ADP-ribosylation” value was “significantly decreased levels of ADP-ribosylation”. For the same compound, the “inhibition of PARP10-catalyzed auto-ADP-ribosylation” value in experiment [3] is “significantly decreased levels of ADP-ribosylation”. Further, the “inhibition of protein ADP-ribosylation in HAP1-WT cell lysates” value in experiment [4] is recorded as “significantly higher than those of olaparib-treated ones”. In experiment [5], the “inhibition of protein ADP-ribosylation in HAP1/PARP1-KO cell lysates” value was “no significant differences to those of olaparib-treated ones and non-modified controls”.

For `CC(=O)c1cccc([C@@H](C)Oc2ccccc2C(N)=O)c1` [compound 4], in experiment [1], the “inhibition … (PARylation)” value is “reduced inhibition activities”.

For the compound `CC(=O)c1cccc([C@H](C)Oc2ccccc2C(N)=O)c1` [compound 5], the “inhibition … (PARylation)” value in experiment [1] was “reduced inhibition activities”.

Regarding `CC(=O)c1cccc(CCOc2ccccc2C(N)=O)c1` [compound 7], the “effect on cellular ADP-ribosylation triggered by H2O2” value (shortened to “effect”) in experiment [6] was “no significant impact”.

As for `CC(=O)c1cccc(CCOc2ccc(F)cc2C(N)=O)c1` [compound 8], the “effect” value in experiment [6] is “no significant impact”.

As to `CC(=O)c1cccc(CCCOc2ccccc2C(N)=O)c1` [compound 9], in experiment [1], the “inhibition … (PARylation)” value was “reduced inhibition activities”.

As to `O=C(c1cc(Cc2n[nH]c(=O)c3ccccc23)ccc1F)N1CCN(C(=O)C2CC2)CC1` [olaparib, reference compound], the “effect” value in experiment [6] is given as “largely suppressed”.

The record behind these values is publication PMC11571001 (ACS Medicinal Chemistry Letters, 2024).
